Laboratory results reported in ChEMBL document CHEMBL1133602, “A study of the relationship between biological activity and prolyl amide isomer geometry in oxytocin using 5-tert-butylproline to augment the Cys(6)-Pro(7) amide cis-isomer population” (J Med Chem, 2000).
pEC50, pKi: −log10 of the molar value. Numbered stars: 1 amine (or outer) side, 2 acyl side, 3 side chain; on linkers, the order of the positions; unused ones are H or OH. Bridge positions count the residues as written; N and C are the ends. Square brackets hold non-standard residues; d marks the D form. Peptide text beside a SMILES is read from it. X3 = CC(C)(C)[C@H]1CC[C@@H](C(=O)[*:2])N1[*:1]; X1 = CC(C)(C)C1CC[C@@H](C(=O)[*:2])N1[*:1]; Mpa = O=C(O)CCS

Tests used:
Rattus norvegicus [1] = species: Rattus norvegicus; assay: Compound was evaluated for the pressor activity in rat; type: functional
Method in brief: (§1)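 Male rats (220-260 g) under urethane, pretreated with phenoxybenzamine in two doses. Femoral vein cannulated for dosing and carotid artery for blood pressure. After about 30 min stabilization, i.v. bolus doses of standard or analogue given in random order. Standard curve spanned 2 × 10-5 - 2 × 10-4 mg/kg. Activity set against the standard, 3-4 animals per analogue.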

Rattus norvegicus [2] = species: Rattus norvegicus; assay: In Vitro evaluation for the uterotonic activity in rat in the absence of Magnesium; type: functional
Method in brief: (§2)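 Isolated uterus from rats estrogenized 24-48 h beforehand, in Munsick solution without magnesium or with 1 mM Mg2+, oxytocin as standard. Single doses given in random order with bath changed after each response and at least 5 min between doses; cumulative doubling doses given at 1-min intervals. IU/mg from threshold doses against standard, EC50 from the curves. Uteri from 3-5 rats.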

Rattus norvegicus [3] = species: Rattus norvegicus; assay: In Vitro evaluation for the uterotonic activity in rat in the presence of 1 mM of Magnesium; type: functional; method in brief: as §2
Rattus norvegicus [4] = species: Rattus norvegicus; assay: Effective concentration in rat in the absence of Magnesium; type: functional, organism-based
Method in brief: (§3)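 Isolated uterus from estrogen-primed rats (24-48 h) in Munsick solution, either without magnesium or with 1 mM Mg2+. Antagonist added 1 min before a standard oxytocin dose. EC50 is the concentration that cuts the response to a 2x agonist dose down to that of dose x; pA2 is its negative log. Uteri from 3-5 rats.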

Rattus norvegicus [5] = species: Rattus norvegicus; assay: Effective concentration in rat in the presence of 1 mM of Magnesium; type: functional, organism-based; method in brief: as §3
Oxytocin receptor = molecular target: T1, Oxytocin receptor (Rattus norvegicus, UniProt P70536); assay: Binding affinity against oxytocin receptor
T1 sequence (P70536 whole entry): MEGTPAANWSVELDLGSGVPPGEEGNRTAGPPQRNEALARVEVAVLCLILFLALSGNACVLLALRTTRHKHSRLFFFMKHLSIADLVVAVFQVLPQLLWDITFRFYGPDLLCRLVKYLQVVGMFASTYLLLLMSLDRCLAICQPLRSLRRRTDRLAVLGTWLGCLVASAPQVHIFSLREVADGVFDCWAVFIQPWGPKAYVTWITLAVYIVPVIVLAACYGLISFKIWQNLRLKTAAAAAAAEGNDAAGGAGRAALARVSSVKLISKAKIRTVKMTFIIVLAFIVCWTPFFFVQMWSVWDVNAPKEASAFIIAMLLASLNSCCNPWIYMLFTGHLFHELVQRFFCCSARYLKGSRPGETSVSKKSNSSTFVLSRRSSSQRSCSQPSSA
Method in brief: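 Crude rat uterine membrane fraction incubated with [3H]oxytocin (2 nM) plus peptide at 0.1-10000 nM, 30 min at 35 °C. Buffer was 50 mM HEPES pH 7.6 with 10 mM MnCl2 and 1 mg/mL bovine serum albumin. Bound and free separated by rapid filtration.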

Rattus norvegicus [6] = species: Rattus norvegicus; assay: Compound was evaluated for the pressor activity; type: functional; method in brief: as §1

| Structure (SMILES) | Activity (Rattus norvegicus [1]) [IU/mg] | Activity (Rattus norvegicus [2]) [IU mg-1] | Activity (Rattus norvegicus [3]) [IU mg-1] | pEC50 (Rattus norvegicus [4]) | pEC50 (Rattus norvegicus [5]) | pKi (Oxytocin receptor) | Activity (Rattus norvegicus [6]) [IU/mg] |
| --- | --- | --- | --- | --- | --- | --- | --- |
| CC[C@H](C)[C@@H]1NC(=O)[C@H](Cc2ccc(O)cc2)NC(=O)[C@@H](N)CSSC[C@@H](C(=O)N2[C@H](C(=O)N[C@@H](CC(C)C)C(=O)NCC(N)=O)CC[C@@H]2C(C)(C)C)NC(=O)[C@H](CC(N)=O)NC(=O)[C@H](CCC(N)=O)NC1=O (H-CYIQNC[X3]LG-NH2; disulfide 1-6) [listing 1 of 2 here] | 0 | 1.8 | 0.5 |  |  |  |  |
| CC[C@H](C)[C@@H]1NC(=O)[C@H](Cc2ccc(O)cc2)NC(=O)[C@@H](N)CSSC[C@@H](C(=O)N2CCC[C@H]2C(=O)N[C@@H](CC(C)C)C(=O)NCC(N)=O)NC(=O)[C@H](CC(N)=O)NC(=O)[C@H](CCC(N)=O)NC1=O [OXYTOCIN] | 5 | 450 | 450 | 9.22 | 9.30 |  |  |
| CC[C@H](C)[C@@H]1NC(=O)[C@H](Cc2ccc(O)cc2)NC(=O)[C@@H](N)CSSC[C@@H](C(=O)N2[C@H](C(=O)N[C@@H](CC(C)C)C(=O)NCC(N)=O)CC[C@@H]2C(C)(C)C)NC(=O)[C@H](CC(N)=O)NC(=O)[C@H](CCC(N)=O)NC1=O (H-CYIQNC[X3]LG-NH2; disulfide 1-6) [listing 2 of 2 here] |  |  |  | 6.82 | 6.35 | 5.84 |  |
| CC[C@H](C)[C@@H]1NC(=O)[C@H](Cc2ccc(O)cc2)NC(=O)CCSSC[C@@H](C(=O)N2C(C(C)(C)C)CC[C@H]2C(=O)N[C@@H](CC(C)C)C(=O)NCC(N)=O)NC(=O)[C@H](CC(N)=O)NC(=O)[C@H](CCC(N)=O)NC1=O (stereo partly specified) ([Mpa]YIQNC[X1]LG-NH2; disulfide 1-6) | 0 | 6.1 | 3 | 7.30 | 7.12 | 6.62 |  |
| CC[C@H](C)[C@@H]1NC(=O)[C@H](Cc2ccc(O)cc2)NC(=O)CCSSC[C@@H](C(=O)N2CCC[C@H]2C(=O)N[C@@H](CC(C)C)C(=O)NCC(N)=O)NC(=O)[C@H](CC(N)=O)NC(=O)[C@H](CCC(N)=O)NC1=O [DEMOXYTOCIN] |  | 837 | 760 |  |  | 8.49 | 1.5 |
